Entries after “also recorded” stand apart in the source; their conditions may differ. One block for each compound: values may come before it.
Assays:
MEF Icmt^−/− cells = assay: MTT cell viability in MEF Icmt-/- cells; type: cell-based; conditions: for effect on viability in MEF Icmt^−/− cells (in words): MTT; for IC50: read-out: IC50 MEF Icmt^−/−
MEF Icmt^+/+ cells = assay: MTT cell viability in MEF Icmt+/+ cells; type: cell-based
Icmt = Icmt (Homo sapiens, UniProt O60725); assay: Icmt vapor diffusion assay; type: biochemical; conditions: for Icmt inhibition (in words): vapor diffusion assay; for potency relative to 10u: Icmt inhibition
Sequence of Icmt (O60725 whole entry, the tested form may be a part): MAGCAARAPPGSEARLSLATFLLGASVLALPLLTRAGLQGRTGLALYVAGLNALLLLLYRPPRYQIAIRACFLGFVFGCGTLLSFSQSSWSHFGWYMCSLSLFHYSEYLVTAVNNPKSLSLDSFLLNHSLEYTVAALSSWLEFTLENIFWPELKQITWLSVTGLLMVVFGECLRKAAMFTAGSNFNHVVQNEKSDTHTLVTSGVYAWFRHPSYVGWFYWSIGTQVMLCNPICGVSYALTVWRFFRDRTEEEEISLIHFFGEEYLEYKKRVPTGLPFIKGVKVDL
In short: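 Vapor diffusion Icmt methylation assay. Screening at 10 μM inhibitor, with specific activity given as percent of the no-inhibitor AFC control. Test compounds were also run as possible substrates. IC50 was measured in vitro, Ki was calculated from IC50 by the Cheng–Prusoff method, and inhibition mode was set by further biochemical evaluation.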

[1] = test system: GFP-K-Ras localization in Jurkat T cells (E 6.1); assay: GFP-K-Ras membrane localization in Jurkat T cells; type: cell-based; conditions: 24 h treatment
In short: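 Jurkat T cells (E 6.1) expressing GFP-KRas treated 24 h with vehicle, test compound at several concentrations, or 25 μM simvastatin as reference. Cells laid on poly-L-lysine-coated coverslips (100 μg/mL) and fixed in 3.7% formaldehyde for 10 min. Fluorescence microscopy scored by eye in random fields of 100 cells as normal plasma membrane, partial, or complete mislocalization.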

Compound: COC(=O)CCSC/C=C(\C)CCn1cc(-c2cccc3ccccc23)nn1 [Compound 10g]
- effect on viability in MEF Icmt^−/− cells (in words) (MEF Icmt^−/− cells): did not affect viability
- IC50 (MEF Icmt^−/− cells): > 100 µM

Compound: COC(=O)CCSC/C=C(\C)CCn1cc(CCc2ccc(-c3ccccc3)cc2)nn1 [Compound 10n]
- IC50 (MEF Icmt^−/− cells): > 100 µM
- activity in MEF Icmt^+/+ versus Icmt^−/− cells (in words) (MEF Icmt^+/+ cells): selectively cytotoxic
- Ki (Icmt): 0.4 µM
- mode of Icmt inhibition (Icmt): competitive inhibitor
- ligand efficiency (in words) (Icmt; compared with POP-3MB): significantly improved ligand efficiency
- Icmt inhibition (in words) (Icmt): more potent than the corresponding carboxylate, 11n
- GFP-K-Ras membrane localization [1]: decrease in normal membrane localization; also recorded: capable of inducing K-Ras mislocalization

Compound: COC(=O)CCSC/C=C(\C)CCn1cc(CCc2cccc(-c3ccccc3)c2)nn1 [Compound 10o]
- effect on viability in MEF Icmt^−/− cells (in words) (MEF Icmt^−/− cells): did not affect viability
- IC50 (MEF Icmt^−/− cells): > 100 µM
- potency relative to 10n (times less potent) (Icmt; ratio of Icmt IC50): ~30

Compound: CC(C)=CCC/C(C)=C/CC/C(C)=C/CSc1ccccc1C(=O)O [FTS, S-farnesylthiosalicylic acid, reference compound]
- activity in MEF Icmt^+/+ versus Icmt^−/− cells (in words) (MEF Icmt^+/+ cells): equivalent activity in both cell lines

Next, values leading:

- Icmt inhibition (in words) (Icmt): further reduced inhibitory activity
Compound: COC(=O)CCSC/C=C(\C)CCn1cc(CCc2ccccc2-c2ccccc2)nn1 [Compound 10p]

- Icmt inhibition (in words) (Icmt): detrimental to inhibition
Compound: COC(=O)CCSC/C=C(\C)CCn1cc(COc2ccc(-c3ccccc3)cc2)nn1 [Compound 10q]

- potency relative to 10u (Icmt): approximately twice as potent
Compound: COC(=O)CCSC/C=C(\C)CCn1cc(CCc2ccc(-c3ccc(F)cc3)cc2)nn1 [Compound 10s]

- potency relative to 10u (Icmt): approximately twice as potent
Compound: COC(=O)CCSC/C=C(\C)CCn1cc(CCc2ccc(-c3cccc(C#N)c3)cc2)nn1 [Compound 10t]

- Icmt inhibition (in words) (Icmt): poor Icmt inhibition
Compound: C/C(=C\CSCCC(=O)O)CCn1cc(CCOC2CCCCO2)nn1 (stereo not drawn) [Compound 11m]

— article PMC3387282 (ACS medicinal chemistry letters, 2011)
